The results in this text go back to ChEMBL document CHEMBL1255482, “Novel mechanism of glycopeptide resistance in the A40926 producer Nonomuraea sp. ATCC 39727” (2010).

The term MIC denotes the smallest concentration in the dilution series that meets the test's criterion for growth inhibition.

The structures appear in SMILES notation. Values after ≈ are worked out from the molar mass of the structure shown. Active and inactive are the calls of the source.

Holding throughout (format): functional
The test system of assay [1] is Nonomuraea. The assay can be described thus: Microbicidal activity against Nonomuraea sp. ATCC 39727 at 5000 ug/ml after 24 hrs. The method in brief:
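MBC: sonicated mycelium was grown in SM flasks for three generations, then given increasing antibiotic concentrations for a further 24 h. It was washed with physiological saline, diluted and plated on antibiotic-free SM agar for about 15 days at 28°C to give the surviving fraction. Under 0.1% survival counted as bactericidal; mean of three experiments.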

Assay [2] concerns Nonomuraea. The assay can be described thus: Antimicrobial activity against Nonomuraea sp. ATCC 39727 selected after 12 ug/ml of compound exposure. A digest of the protocol: (§1)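 Exponential-phase mycelium (about 48 h, 28°C, shaken, in SM) was exposed to the inducing glycopeptide for 24 h. It was then harvested, suspended in 0.9% NaCl and sonicated. Up to 10⁷ CFU were spread on SM agar with a glycopeptide concentration series and incubated 15 days at 28°C. MIC was taken from the population analysis profile as the concentration inhibiting 99.99% of colonies. Values are the mean of three independent experiments.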

Assay [3] has as its system Actinoplanes teichomyceticus. Briefly: Antimicrobial activity against Actinoplanes teichomyceticus.
Assay [4] relates to Nonomuraea. Briefly: Antimicrobial activity against Nonomuraea sp. ATCC 39727 selected after 0.5 ug/ml of A40926 exposure. A digest of the protocol: as §1
In assay [5] the test system is Nonomuraea. The assay can be described thus: Antimicrobial activity against vanY-deficient Nonomuraea sp. ATCC 39727. The method in brief:
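The ΔvanY mutant replaces the vanY coding sequence with the aac(3)IV cassette. Its sonicated exponential-phase mycelium (SM, 28°C, about 48 h) was plated, up to 10⁷ CFU, on SM agar carrying graded glycopeptide concentrations and incubated 15 days at 28°C. MIC is the concentration inhibiting 99.99% of the population, read from the population analysis profile.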

The subject of assay [6] is Nonomuraea. The assay can be described thus: Antimicrobial activity against Nonomuraea sp. ATCC 39727 selected after 0.25 ug/ml of teicoplanin exposure. The method in brief:
as §1

Assay [7] relates to Streptomyces venezuelae. Briefly: Antimicrobial activity against Streptomyces venezuelae ATCC 10595 harboring vanY gene. A digest of the protocol:
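Population analysis profile: 10⁷ spores of each strain were plated on MYM agar containing graded antibiotic levels and incubated 3 days. Surviving colonies were counted, and MIC was taken as the concentration inhibiting growth of 99.99% of the population.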

Assay [8] deals with Nonomuraea. Briefly: Antimicrobial activity against Nonomuraea sp. ATCC 39727. A digest of the protocol: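 MIC taken from population analysis profiles. Sonicated mycelium from exponential-phase SM cultures (about 48 h, 28°C, shaken) was suspended in 0.9% NaCl. Up to 10⁷ CFU were spread per SM agar plate containing a range of glycopeptide concentrations and incubated 15 days at 28°C. Colonies were counted for the surviving fraction. MIC is the concentration inhibiting 99.99% of the population; mean of three independent experiments.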

The subject of assay [9] is Streptomyces coelicolor. Briefly: Antimicrobial activity against Streptomyces coelicolor.

With `NC[C@H]1O[C@H](O[C@H]2[C@H](O)[C@@H](O[C@H]3O[C@H](CO)[C@@H](O)[C@H](N)[C@H]3O)[C@H](N)C[C@@H]2N)[C@H](O)[C@@H](O)[C@@H]1O`, the result in [1] was Active.
As to `CN[C@H](CC(C)C)C(=O)N[C@H]1C(=O)N[C@@H](CC(N)=O)C(=O)N[C@H]2C(=O)N[C@H]3C(=O)N[C@H](C(=O)N[C@H](C(=O)O)c4cc(O)cc(O)c4-c4cc3ccc4O)[C@H](O)c3ccc(c(Cl)c3)Oc3cc2cc(c3O[C@@H]2O[C@H](CO)[C@@H](O)[C@H](O)[C@H]2O[C@H]2C[C@](C)(N)[C@H](O)[C@H](C)O2)Oc2ccc(cc2Cl)[C@H]1O` [VANCOMYCIN], the minimum inhibitory concentration (MIC) in assay [2] amounted to 20 mg/L (≈ 13.8 µM); in assay [3] it was 90 mg/L (≈ 62.1 µM); in assay [4], 35 mg/L (≈ 24.2 µM); in [5], 4 mg/L (≈ 2.76 µM); in assay [6], 27 mg/L; in assay [8] it was 19.5 mg/L (≈ 13.5 µM). The MIC in assay [9] came to 100 mg/L (≈ 69 µM). Also, the outcome in [7] and in assay [1] was inactive.
